The assay deals with T1, Aldehyde dehydrogenase 1A1 (Rattus norvegicus) (UniProt P51647).
T1 sequence (whole entry): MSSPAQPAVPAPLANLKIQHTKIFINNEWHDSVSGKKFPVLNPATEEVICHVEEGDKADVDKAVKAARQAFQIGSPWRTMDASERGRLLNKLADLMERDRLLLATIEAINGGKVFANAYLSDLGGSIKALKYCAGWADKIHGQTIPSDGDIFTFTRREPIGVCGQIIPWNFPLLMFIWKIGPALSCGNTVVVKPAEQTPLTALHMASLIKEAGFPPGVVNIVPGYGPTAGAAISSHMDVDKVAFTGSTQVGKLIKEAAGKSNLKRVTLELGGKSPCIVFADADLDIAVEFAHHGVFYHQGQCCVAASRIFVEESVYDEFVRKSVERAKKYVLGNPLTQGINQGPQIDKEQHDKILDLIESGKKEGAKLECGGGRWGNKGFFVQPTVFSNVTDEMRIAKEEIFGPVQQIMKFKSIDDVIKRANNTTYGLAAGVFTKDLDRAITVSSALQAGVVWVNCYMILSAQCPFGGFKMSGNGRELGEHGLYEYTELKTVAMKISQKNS
In words: Evaluated in vivo for inhibition of liver mitochondrial aldehyde dehydrogenase activity 2 hour after administering into rats, at a dose of 1.25 mmol/kg. The class given is organism-based. To be noted: scale: nmol of acetaldehyde(AcH) oxide per minute per mg of protein. The method in brief:
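Rats given 1.25 mmol/kg ip; controls given saline. Killed 2 h later. Intact liver mitochondria prepared at 0 °C and kept cold until assay. After 5-min preincubation at 38 °C, 200 nmol AcH added. Quenched after 5 min with HClO₄. Activity given as nmol AcH oxidized/min/mg protein (Lowry), mean ± SEM.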

`c1ccc(CNC2CC2)cc1` returned an Activity of 2.68.
`CN(Cc1ccccc1)C1CC1` returned an Activity of 3.48.

The record behind these values is ChEMBL document CHEMBL1122616, “Latent inhibitors of aldehyde dehydrogenase as alcohol deterrent agents” (J Med Chem, 1984).
